The text below walks through data of ChEMBL document CHEMBL4699574, “Discovery of Ketone-Based Covalent Inhibitors of Coronavirus 3CL Proteases for the Potential Therapeutic Treatment of COVID-19” (J Med Chem, 2020).

Molecules are shown by their SMILES.

Data set [1] is described as follows: Irreversible inhibition of SARS coronavirus Urbani 3CL protease (9985 to 10902) using TAMRA-SITSAVLQSGFRKMK(DABCYL)-OH as substrate measured for 10 mins by FRET assay. In outline:
(§1)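 SARS CoV-1 3CLpro FRET assay; each value calculated from at least eight data points, with at least two independent determinations.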

For a further data set, the system named is SARS-CoV. Briefly: Antiviral activity against SARS COV-1 infected in monkey vero 76 cells assessed as reduction in virus-induced cytopathic effect measured after 66 hrs by neutral red method or cell titer glo-based luminescence assay. It is filed as functional, organism-based. The settings on record: Severe acute respiratory syndrome-related coronavirus. On the technique in general: Damage to the host cells serves as the signal in cytopathic effect assays.

Data set [2] is described as follows: Reversible inhibition of SARS coronavirus Urbani 3CL protease(9985 to 10902) using TAMRA-SITSAVLQSGFRKMK(DABCYL)-OH as substrate measured for 10 mins by FRET assay. In outline: as §1
Data set [3] can be described thus: Permeability of compound in human Caco-2 cells. It is filed as ADME, cell-based. On the technique in general: Caco-2 cells form a polarised layer with tight junctions and transporters.
Data set [4] relates to SARS coronavirus Urbani. Briefly: Irreversible inhibition of SARS coronavirus Urbani 3CL protease (9985 to 10902) assessed as first order inhibition rate constant (Kobs/I ratio) using TAMRA-SITSAVLQSGFRKMK(DABCYL)-OH as substrate measured for 10 mins by FRET assay. In outline: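 SARS CoV-1 3CL protease activity was monitored by a FRET read-out. Irreversible, time-dependent inactivation was expressed as kobs/I. Each value was calculated from at least eight data points, with at least two independent determinations.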

The test system of data set [5] is SARS coronavirus Urbani. The experiment in a line: Irreversible inhibition of SARS coronavirus Urbani 3CL protease (9985 to 10902) at 1 uM using TAMRA-SITSAVLQSGFRKMK(DABCYL)-OH as substrate measured for 10 mins by FRET assay relative to control.
The nature of data set [6]: Glutathione reactivity in pH 7.8 Tris buffer assessed as half-life at 1 uM measured after 30 mins by LC/MS analysis. It is filed as ADME.
Data set [7] can be described thus: Metabolic stability in human plasma assessed as half-life at 1 uM incubated for 60 mins by LC/MS analysis. It is filed as ADME, cell-free.
A short description of data set [8]: Solubility of the compound in vehicle formulations. It is filed as physicochemical.

What is called IC50 is the point on the concentration scale where inhibition reaches its midpoint. `COc1cccc2[nH]c(C(=O)N[C@@H](CC(C)C)C(=O)N[C@@H](C[C@@H]3CCNC3=O)C(=O)COC(=O)C3CC3)cc12` came in with an IC50 in data set [1] of 182 nM.

The compound `CC(=O)N[C@@H](CC(C)C)C(=O)N[C@@H](C[C@@H]1CCNC1=O)C(=O)COC(=O)c1c(Cl)cccc1Cl` showed an IC50 in data set [1] of 1030 nM. As usually defined, the EC50 is the concentration giving half of the maximal effect. On to `COc1cccc2[nH]c(C(=O)N[C@@H](CC3CCCCC3)C(=O)N[C@@H](C[C@@H]3CCNC3=O)C(=O)CO)cc12`, for which the half-maximal effective concentration (EC50) in the data set on SARS-CoV stood at 14000 nM. In [2], this compound had an IC50 of 44 nM. Further, the permeability result in data set [3] is listed as “Impermeable”. Regarding `CCCC[C@H](NC(=O)c1cc2c(OC)cccc2[nH]1)C(=O)N[C@@H](C[C@@H]1CCNC1=O)C(=O)CO`, the EC50 in the data set with SARS-CoV was 10000 nM. Half-maximal inhibition in data set [2] (IC50) was put at 20 nM. In addition, the permeability result in data set [3] is “Impermeable”. On to `COCC(=O)[C@H](C[C@@H]1CCNC1=O)NC(=O)[C@H](CC(C)C)NC(=O)c1cc2ccccc2[nH]1`, for which the EC50 in the data set on SARS-CoV was 45000 nM. Besides, half-maximal inhibition in data set [2] (IC50) was put at 131 nM. As to `COc1cccc2[nH]c(C(=O)N[C@@H](CC(C)C)C(=O)N[C@@H](C[C@@H]3CCNC3=O)C(=O)COC(=O)c3ccc(Cl)cc3O)cc12`, the K in the data set with SARS coronavirus Urbani [4] stood at 11500 M⁻¹ s⁻¹. `COc1cccc2[nH]c(C(=O)N[C@@H](CC(C)C)C(=O)N[C@@H](C[C@@H]3CCNC3=O)C(=O)COC(=O)c3ccc(Cl)cc3)cc12` registered an IC50 in data set [1] of 97 nM. `COCC(=O)[C@H](C[C@@H]1CCNC1=O)NC(=O)[C@H](CC(C)(C)C)NC(=O)c1cc2ccccc2[nH]1`: in the data set on SARS-CoV, the EC50 is 46000 nM. Also, half-maximal inhibition in data set [2] (IC50) was put at 105 nM.

As to `COCC(=O)[C@H](C[C@@H]1CCNC1=O)NC(=O)[C@H](CC(C)(C)C)NC(=O)[C@H]1CCCO1`, the half-maximal effective concentration (EC50) in the data set on SARS-CoV was above 100000 nM. This compound yielded a half-inhibitory concentration (IC50) in [2] of 1080 nM. Turning to `COc1cccc2[nH]c(C(=O)N[C@@H](CC(C)C)C(=O)N[C@@H](C[C@@H]3CCNC3=O)C(=O)CCl)cc12`, the K with SARS coronavirus Urbani [4] was 283000 M⁻¹ s⁻¹. Regarding `COc1cccc2[nH]c(C(=O)N[C@@H](CC(C)C)C(=O)N[C@@H](C[C@@H]3CCNC3=O)C(=O)COC(=O)C(C)(C)C)cc12`, 230 nM corresponded to half-maximal inhibition in data set [1] (IC50). For the compound `CC(C)C[C@H](NC(=O)c1nc2ccccc2[nH]1)C(=O)N[C@@H](C[C@@H]1CCNC1=O)C(=O)COC(=O)c1c(Cl)cccc1Cl`, the K in the data set on SARS coronavirus Urbani [4] was 30300 M⁻¹ s⁻¹. For `COc1cccc2[nH]c(C(=O)N[C@@H](CC(C)C)C(=O)N[C@@H](C[C@@H]3CCNC3=O)C(=O)COC(=O)c3ccccc3C#N)cc12`, in data set [1], the IC50 worked out at 17 nM. `COc1cccc2[nH]c(C(=O)N[C@@H](CC(C)C)C(=O)N[C@@H](C[C@@H]3CCNC3=O)C(=O)COC(C)=O)cc12` displayed an IC50 in data set [1] of 220 nM. Consider `COc1cccc2[nH]c(C(=O)N[C@@H](CCC(C)C)C(=O)N[C@@H](C[C@@H]3CCNC3=O)C(=O)CO)cc12`, for which the EC50 in the data set with SARS-CoV was determined as 33000 nM. The compound also showed an IC50 in data set [2] of 34 nM. Further, the permeability entry in data set [3] is recorded as “Impermeable”. Compound `COc1cccc2[nH]c(C(=O)N[C@@H](CC(C)C)C(=O)N[C@@H](C[C@@H]3CCNC3=O)C(=O)COC(=O)c3ccc(C)cc3)cc12` registered an IC50 in data set [1] of 87 nM. As to `CC(C)(C)C[C@H](NC(=O)c1cc2ccccc2[nH]1)C(=O)N[C@@H](C[C@@H]1CCNC1=O)C(=O)CO`, in the data set on SARS-CoV, the EC50 stood at 17000 nM. The same compound registered an IC50 in data set [2] of 20 nM.

In the case of `COc1cccc2[nH]c(C(=O)N[C@@H](CC(C)C)C(=O)N[C@@H](C[C@@H]3CCNC3=O)C(=O)COC(=O)c3ccc(C#N)cc3F)cc12`, in the data set with SARS coronavirus Urbani [4], the K worked out at 13300 M⁻¹ s⁻¹. With `CC(C)(C)C[C@H](NC(=O)[C@H]1CCCO1)C(=O)N[C@@H](C[C@@H]1CCNC1=O)C(=O)CO`, the EC50 in the data set with SARS-CoV was found to be 33000 nM. This compound displayed an IC50 in data set [2] of 91 nM.

Regarding `COc1cccc2[nH]c(C(=O)N(C)[C@@H](CC(C)C)C(=O)N[C@@H](C[C@@H]3CCNC3=O)C(=O)CO)cc12`, the EC50 in the data set on SARS-CoV was determined as 19000 nM. Inhibition in data set [2] was half-maximal at 83 nM (IC50). The permeability result in [3] is recorded as “Impermeable”. Turning to `COc1cccc2[nH]c(C(=O)N[C@@H](CC(C)C)C(=O)N[C@@H](C[C@@H]3CCNC3=O)C(=O)COC(=O)c3c(C)cccc3C)cc12`, the midpoint of inhibition in data set [1], the IC50, lay at 74 nM.

For the compound `COc1cccc2[nH]c(C(=O)N[C@@H](Cc3ccccc3)C(=O)N[C@@H](C[C@@H]3CCNC3=O)C(=O)CO)cc12`, the EC50 in the data set on SARS-CoV is 47000 nM. The IC50 in data set [2] was found to be 103 nM. Further, in [3], the permeability entry was “Impermeable”. Consider `COc1cccc2[nH]c(C(=O)N[C@@H](CC(C)(C)C)C(=O)N[C@@H](C[C@@H]3CCNC3=O)C(=O)CO)cc12`, for which, in the data set with SARS-CoV, the 50% effective concentration (EC50) came to 10000 nM. Half-maximal inhibition in [2] (IC50) was put at 7 nM. The permeability result in data set [3] is listed as “Impermeable”.

One may read the inhibition as the percentage by which the read-out fell short of the control. `CC(C)C[C@H](NC(=O)OC(C)(C)C)C(=O)N[C@@H](C[C@@H]1CCNC1=O)C(=O)COC(=O)c1c(Cl)cccc1Cl` had an inhibition in the data set on SARS coronavirus Urbani [5] of 24%. As to `COCC(=O)[C@H](C[C@@H]1CCNC1=O)NC(=O)[C@H](CC(C)(C)C)NC(=O)c1cc2c(OC)cccc2[nH]1`, the EC50 in the data set with SARS-CoV stood at 32000 nM. Half-maximal inhibition in data set [2] (IC50) required 35 nM. Take `COCC(=O)[C@H](C[C@@H]1CCNC1=O)NC(=O)[C@H](CC(C)C)NC(=O)c1cc2c(OC)cccc2[nH]1`: the EC50 with SARS-CoV was found to be 31000 nM. The IC50 in data set [2] was found to be 53 nM. For the compound `COc1cccc2[nH]c(C(=O)N[C@@H](CC(C)C)C(=O)N[C@@H](C[C@@H]3CCNC3=O)C(=O)COC(=O)c3c(F)cccc3F)cc12`, the K with SARS coronavirus Urbani [4] was 12800 M⁻¹ s⁻¹. Turning to `CC(C)C[C@H](NC(=O)c1cc2ccccc2[nH]1)C(=O)N[C@@H](C[C@@H]1CCNC1=O)C(=O)CO`, in the data set with SARS-CoV, the EC50 worked out at 20000 nM. It took 38 nM to reach half-maximal inhibition in [2] (IC50). For the compound `COc1cccc(OC)c1C(=O)OCC(=O)[C@H](C[C@@H]1CCNC1=O)NC(=O)[C@H](CC(C)C)NC(=O)c1cc2c(OC)cccc2[nH]1`, the IC50 in data set [1] came out at 205 nM. In the case of `CCOCC(=O)[C@H](C[C@@H]1CCNC1=O)NC(=O)[C@H](CC(C)(C)C)NC(=O)c1cc2ccccc2[nH]1`, the EC50 in the data set on SARS-CoV stood at 20000 nM. The compound also yielded a 50% inhibitory concentration (IC50) in data set [2] of 112 nM. With `COc1cccc2[nH]c(C(=O)N[C@@H](CC(C)C)C(=O)N[C@@H](C[C@@H]3CCNC3=O)C(=O)COC(=O)c3ccccc3)cc12`, in [1], the IC50 amounted to 86 nM. Still for that read-out and setting: under `COc1cccc2[nH]c(C(=O)N[C@@H](CC(C)C)C(=O)N[C@@H](C[C@@H]3CCNC3=O)C(=O)COC(=O)c3ccc(C#N)cc3)cc12` stands 53 nM.

What is called half-life is how long it takes for the measured level to halve. On to `COc1cccc2[nH]c(C(=O)N[C@@H](CC(C)C)C(=O)N[C@@H](C[C@@H]3CCNC3=O)C(=O)COC(=O)c3c(Cl)cccc3Cl)cc12`, for which, in the data set with SARS coronavirus Urbani [4], the K came to 63000 M⁻¹ s⁻¹. In the data set on SARS-CoV, the EC50 was found to be 290 nM. For the same compound, the half-life at 1 µM was above 1 h in data set [6] and above 4 h in [7]. For the same compound, the solubility entry in data set [8] was “Insoluble”.

`COc1cccc2[nH]c(C(=O)N[C@@H](CC(C)C)C(=O)N[C@@H](C[C@@H]3CCNC3=O)C(=O)COC(=O)c3ccc(F)cc3)cc12` had an IC50 in data set [1] of 82 nM.

As to `CC(C)C[C@H](NC(=O)[C@H]1CCCO1)C(=O)N[C@@H](C[C@@H]1CCNC1=O)C(=O)COC(=O)c1c(Cl)cccc1Cl`, in the data set on SARS coronavirus Urbani [4], the K came out at 5830 M⁻¹ s⁻¹. Consider `COc1ccc(C(=O)OCC(=O)[C@H](C[C@@H]2CCNC2=O)NC(=O)[C@H](CC(C)C)NC(=O)c2cc3c(OC)cccc3[nH]2)cc1`, for which 79 nM corresponded to half-maximal inhibition in data set [1] (IC50).
